Experiments:
[1] = biological target: T1, 3-hydroxy-3-methylglutaryl-coenzyme A reductase (Homo sapiens, UniProt P04035); assay: Inhibition of HMG-CoA reductase (unknown origin)
T1 sequence (P04035 whole entry): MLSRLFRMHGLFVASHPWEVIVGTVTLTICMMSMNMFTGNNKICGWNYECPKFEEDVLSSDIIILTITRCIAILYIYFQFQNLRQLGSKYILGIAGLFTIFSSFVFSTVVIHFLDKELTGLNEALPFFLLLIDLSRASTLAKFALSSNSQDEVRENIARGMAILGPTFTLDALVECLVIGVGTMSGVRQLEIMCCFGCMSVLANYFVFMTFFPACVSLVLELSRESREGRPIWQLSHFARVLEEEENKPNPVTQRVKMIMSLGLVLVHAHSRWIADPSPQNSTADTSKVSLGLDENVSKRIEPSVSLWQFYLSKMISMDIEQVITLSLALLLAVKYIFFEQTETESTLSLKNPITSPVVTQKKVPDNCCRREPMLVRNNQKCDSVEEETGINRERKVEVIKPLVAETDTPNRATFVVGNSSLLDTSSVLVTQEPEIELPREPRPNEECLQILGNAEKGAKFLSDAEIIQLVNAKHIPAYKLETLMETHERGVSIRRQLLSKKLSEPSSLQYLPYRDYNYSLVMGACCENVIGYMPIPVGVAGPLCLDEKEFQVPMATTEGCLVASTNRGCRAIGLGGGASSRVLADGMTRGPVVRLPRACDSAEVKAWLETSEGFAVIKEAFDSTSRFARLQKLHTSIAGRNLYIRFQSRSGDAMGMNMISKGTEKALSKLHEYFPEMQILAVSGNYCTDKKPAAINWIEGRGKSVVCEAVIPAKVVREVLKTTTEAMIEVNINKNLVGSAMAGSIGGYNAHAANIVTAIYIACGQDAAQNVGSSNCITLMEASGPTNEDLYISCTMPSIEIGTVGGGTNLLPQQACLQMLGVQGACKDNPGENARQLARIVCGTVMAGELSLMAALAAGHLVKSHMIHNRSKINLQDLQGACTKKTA
Method in brief: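 Pig liver microsomal enzyme (about 4 U/mL final), colorimetric. Compounds at 2.5–80 μM final with HMG-CoA (200 μM final) in 0.1 mol/L potassium phosphate pH 7.0 (3.5 mmol/L EDTA, 10 mmol/L DTT, 0.1 g/L BSA). Preincubated 5 min at 37 °C, then NADPH (100 μM final) added for 15 min at 37 °C. A340 read; % inhibition against enzyme-free blanks and compound-free controls.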

[2] = biological target: T2, 3-hydroxy-3-methylglutaryl-coenzyme A reductase (Sus scrofa, UniProt Q1W675); assay: Inhibition of pig liver microsomes HMG-CoA reductase incubated for 5 mins in using HMG-CoA and NADPH by colorimetric method
T2 sequence (Q1W675 whole entry): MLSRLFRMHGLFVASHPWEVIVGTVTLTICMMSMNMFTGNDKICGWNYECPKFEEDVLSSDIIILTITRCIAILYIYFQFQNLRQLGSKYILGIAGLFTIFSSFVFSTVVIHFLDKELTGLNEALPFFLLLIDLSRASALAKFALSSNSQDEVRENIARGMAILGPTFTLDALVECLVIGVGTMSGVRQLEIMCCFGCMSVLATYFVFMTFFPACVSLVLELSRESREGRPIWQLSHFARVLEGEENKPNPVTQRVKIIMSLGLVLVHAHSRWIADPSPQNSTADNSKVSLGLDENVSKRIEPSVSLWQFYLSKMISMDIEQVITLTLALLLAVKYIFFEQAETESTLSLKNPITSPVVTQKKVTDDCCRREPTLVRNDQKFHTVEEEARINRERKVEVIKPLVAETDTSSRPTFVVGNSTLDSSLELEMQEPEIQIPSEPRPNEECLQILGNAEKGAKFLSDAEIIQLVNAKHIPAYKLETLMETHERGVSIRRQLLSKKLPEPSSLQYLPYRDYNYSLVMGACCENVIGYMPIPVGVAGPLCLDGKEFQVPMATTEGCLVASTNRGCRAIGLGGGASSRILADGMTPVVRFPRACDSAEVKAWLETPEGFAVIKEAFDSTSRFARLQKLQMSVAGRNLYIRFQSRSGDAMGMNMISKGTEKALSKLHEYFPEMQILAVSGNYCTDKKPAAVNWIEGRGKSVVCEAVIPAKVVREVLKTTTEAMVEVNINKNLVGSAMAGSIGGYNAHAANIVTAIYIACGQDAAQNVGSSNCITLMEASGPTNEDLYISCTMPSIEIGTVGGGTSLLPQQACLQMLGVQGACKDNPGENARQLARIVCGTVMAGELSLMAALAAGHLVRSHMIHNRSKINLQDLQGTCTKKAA
Method in brief: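 Pig liver microsomal HMG-CoA reductase at about 4 U/mL final, with compound at 2.5–80 μM final and 200 μM HMG-CoA. Buffer was 0.1 mol/L potassium phosphate pH 7.0 with EDTA, dithiothreitol and BSA. After 5 min at 37 °C, 100 μM NADPH was added for 15 min at 37 °C. Absorbance was read at 340 nm, with percent inhibition from blank-corrected OD.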

[3] = Inhibition of Baker's yeast alpha-glucosidase; parameters: species or system Saccharomyces cerevisiae
Method in brief: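 Baker's yeast α-glucosidase assay read by absorbance at 405 nm. Control wells got phosphate buffer instead of compound, and blanks got buffer instead of enzyme. Percent inhibition was calculated from blank-corrected OD of test versus control wells.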

[4] = Inhibition of alpha-glucosidase in rat intestinal mucosa pre-incubated for 40 mins using p-nitrophenyl-alpha-D-glucopyranoside substrate; type: tissue-based
Method in brief: (§1)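 Rat intestinal mucosa powder (1.0 g) was suspended in 3 mL 0.9% saline and sonicated at 4 °C (12 × 30 s), then spun at 10000g, 4 °C, 30 min; the supernatant served as enzyme. Compound in DMSO was mixed with substrate (maltose, sucrose or p-nitrophenyl-α-D-glucopyranoside) in 0.1 M phosphate buffer pH 6.9 and preincubated 40 min. Glucose was read by GOD kit at 550 nm, with blank-corrected percent inhibition.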

[5] = biological target: Sucrase-isomaltase, intestinal (Rattus norvegicus, UniProt P23739); assay: Inhibition of sucrase in rat intestinal mucosa pre-incubated for 40 mins using sucrose substrate; type: tissue-based; method in brief: as §1
[6] = tested on: K562; assay: Cytotoxicity against human K562 cells by MTT method; type: functional, cell-based; details: Homo sapiens, K562
[7] = tested on: PC-3; assay: Cytotoxicity against human PC3 cells by MTT method; type: functional, cell-based; details: Homo sapiens, PC-3
[8] = Inhibition of alpha-glucosidase (unknown origin); parameters: species or system Homo sapiens
Method in brief: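 Baker's yeast enzyme with phosphate buffer; absorbance read at 405 nm. Compound-free controls and enzyme-free blanks used. % inhibition = [(ODcontrol − ODcontrol blank) − (ODtest − ODtest blank)]/(ODcontrol − ODcontrol blank) × 100.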

Sucrase-isomaltase, intestinal, sequence (P23739 1-1013 limits assumed): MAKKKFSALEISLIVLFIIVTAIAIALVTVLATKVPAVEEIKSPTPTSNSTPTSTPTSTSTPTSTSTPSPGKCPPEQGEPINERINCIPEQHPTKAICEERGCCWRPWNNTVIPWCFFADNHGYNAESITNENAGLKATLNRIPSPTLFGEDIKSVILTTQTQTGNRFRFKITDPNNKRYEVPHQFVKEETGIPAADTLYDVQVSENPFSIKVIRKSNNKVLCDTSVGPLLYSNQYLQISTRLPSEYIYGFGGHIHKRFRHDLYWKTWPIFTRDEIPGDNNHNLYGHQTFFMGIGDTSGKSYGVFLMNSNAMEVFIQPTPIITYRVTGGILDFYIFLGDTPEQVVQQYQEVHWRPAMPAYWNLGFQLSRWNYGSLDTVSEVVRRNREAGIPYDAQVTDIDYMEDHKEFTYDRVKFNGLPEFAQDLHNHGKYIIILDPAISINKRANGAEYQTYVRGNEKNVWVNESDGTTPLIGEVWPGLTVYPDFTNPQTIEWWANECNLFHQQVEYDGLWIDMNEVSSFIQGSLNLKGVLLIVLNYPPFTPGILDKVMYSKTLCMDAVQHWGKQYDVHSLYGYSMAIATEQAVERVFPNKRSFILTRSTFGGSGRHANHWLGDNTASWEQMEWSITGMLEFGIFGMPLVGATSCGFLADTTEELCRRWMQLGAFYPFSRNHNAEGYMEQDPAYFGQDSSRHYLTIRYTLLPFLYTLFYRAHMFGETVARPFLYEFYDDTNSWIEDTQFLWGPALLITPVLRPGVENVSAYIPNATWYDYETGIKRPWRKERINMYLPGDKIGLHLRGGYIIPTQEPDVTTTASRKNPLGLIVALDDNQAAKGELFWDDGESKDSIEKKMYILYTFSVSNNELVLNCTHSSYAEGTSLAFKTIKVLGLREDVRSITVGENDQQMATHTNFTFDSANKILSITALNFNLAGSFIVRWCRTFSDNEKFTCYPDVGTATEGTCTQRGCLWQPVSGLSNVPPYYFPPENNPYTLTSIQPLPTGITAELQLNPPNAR
Sucrase-isomaltase, intestinal, sequence (P23739 1014-1841 limits assumed): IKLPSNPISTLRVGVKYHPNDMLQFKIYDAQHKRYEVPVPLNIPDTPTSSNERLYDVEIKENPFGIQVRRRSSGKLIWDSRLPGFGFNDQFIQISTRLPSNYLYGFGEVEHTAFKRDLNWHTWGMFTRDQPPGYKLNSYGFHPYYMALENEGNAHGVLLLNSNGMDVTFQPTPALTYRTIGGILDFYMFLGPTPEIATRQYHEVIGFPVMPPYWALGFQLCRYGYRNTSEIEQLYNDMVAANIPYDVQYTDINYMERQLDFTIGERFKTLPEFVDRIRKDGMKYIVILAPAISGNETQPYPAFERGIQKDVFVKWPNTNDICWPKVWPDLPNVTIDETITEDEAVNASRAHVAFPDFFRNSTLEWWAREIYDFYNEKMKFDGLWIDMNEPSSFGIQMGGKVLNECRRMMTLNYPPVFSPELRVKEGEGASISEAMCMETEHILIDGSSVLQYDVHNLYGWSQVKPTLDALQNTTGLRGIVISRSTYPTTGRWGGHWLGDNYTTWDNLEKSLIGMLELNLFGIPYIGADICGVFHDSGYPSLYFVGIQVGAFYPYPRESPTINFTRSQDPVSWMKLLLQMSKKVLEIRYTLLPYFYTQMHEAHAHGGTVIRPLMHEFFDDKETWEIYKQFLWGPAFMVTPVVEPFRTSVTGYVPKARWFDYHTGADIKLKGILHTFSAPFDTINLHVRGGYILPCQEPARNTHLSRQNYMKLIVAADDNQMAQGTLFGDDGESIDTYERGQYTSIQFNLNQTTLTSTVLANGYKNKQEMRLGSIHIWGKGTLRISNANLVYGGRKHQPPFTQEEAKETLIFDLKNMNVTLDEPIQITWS

| SMILES | IC50 [1] [µM] | IC50 [2] [µM] | IC50 [3] [µM] | IC50 [4] [µM] | IC50 [5] [µM] | IC50 [6] [µM] | IC50 [7] [µM] | IC50 [8] [µM] |
| --- | --- | --- | --- | --- | --- | --- | --- | --- |
| C/C(=C\CC[C@@H](C)[C@H]1C[C@H](O)[C@@]2(C)C3=CC[C@H]4C(C)(C)C(=O)CC[C@]4(C)C3=CC[C@]12C)C(=O)O | 21.7 |  |  |  |  |  |  |  |
| C/C(=C\CC[C@@H](C)[C@H]1CC[C@@]2(C)C3=C(CC[C@]12C)[C@@]1(C)CC[C@H](O)C(C)(C)[C@@H]1CC3=O)C(=O)O | 22.3 |  |  |  |  |  |  |  |
| CC(C)=CCC/C(C)=C/CC/C(=C\Cc1cc(O)ccc1O)C(=O)O[C@@H](CC[C@@H](C)[C@H]1CC[C@@]2(C)C3=CC[C@H]4C(C)(C)C(=O)CC[C@]4(C)C3=CC[C@]12C)[C@](C)(O)CO |  | > 100 | > 50 | > 50 | > 50 | 104 | > 200 |  |
| CC(C)=CCC/C(C)=C/CC/C(=C/Cc1cc(O)ccc1O)C(=O)OC[C@@](C)(O)[C@@H](O)CC[C@@H](C)[C@H]1CC[C@@]2(C)C3=C(CC[C@]12C)[C@@]1(C)CCC(=O)C(C)(C)[C@@H]1CC3=O |  | > 100 | 5.9 | 9.3 | 18.5 | 10.7 | 10.8 |  |
| C/C(=C\CC[C@@H](C)[C@H]1CC[C@@]2(C)C3=CC[C@H]4C(C)(C)[C@@H](O)CC[C@]4(C)C3=CC[C@]12C)CO [GANODEROL B] |  |  |  |  |  |  |  | 120 |

From ChEMBL document CHEMBL3593234, “Lanostane Triterpenes from the Tibetan Medicinal Mushroom Ganoderma leucocontextum and Their Inhibitory Effects on HMG-CoA Reductase and α-Glucosidase” (J Nat Prod, 2015)
